Here are results for one compound from ChEMBL document CHEMBL4616666, “Discovery of SHP2-D26 as a First, Potent, and Effective PROTAC Degrader of SHP2 Protein” (J Med Chem, 2020).

The source made the active and inactive calls. The calls are words filed in the database; no cut-off is given here. Some results are limits rather than exact numbers.

The target of data set [1] is T1, von Hippel-Lindau disease tumor suppressor/Tyrosine-protein phosphatase non-receptor type 11 (Homo sapiens, UniProt Q06124+P40337). In words: Protac activity at VHL1/SHP2 in human KYSE520 cells assessed as induction of SHP2 degradation at 100 nM measured within 4 hrs by Western blot analysis. The format is cell-based. The method in brief:
(§1)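 Kinetics: cells were seeded overnight in 6-well plates, then given degrader at 100 nM for 2, 4, 8, 12 and 24 h. Harvested cells were lysed in RIPA with protease/phosphatase inhibitors and SHP2 was read by Western blot against GAPDH loading control. KYSE520 were grown in RPMI 1640 and MV4;11 in IMDM, both with 10% FBS.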
Background: In western blotting, separated proteins are transferred to a membrane and probed.
Target sequence in this assay (P40337 whole entry partner, one chain of several): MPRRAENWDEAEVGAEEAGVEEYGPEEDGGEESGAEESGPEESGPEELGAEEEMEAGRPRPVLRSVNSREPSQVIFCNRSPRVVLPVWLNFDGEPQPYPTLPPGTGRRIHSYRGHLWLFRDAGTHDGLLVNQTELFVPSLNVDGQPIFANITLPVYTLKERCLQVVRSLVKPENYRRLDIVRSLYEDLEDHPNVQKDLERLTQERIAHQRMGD

For data set [2], the target named is T1, von Hippel-Lindau disease tumor suppressor/Tyrosine-protein phosphatase non-receptor type 11. The experiment in a line: Protac activity at VHL1/SHP2 in human KYSE520 cells assessed as induction of SHP2 degradation at 1 uM measured after 6 hrs by Western blot analysis relative to control. The format is cell-based. In outline:
(§2)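 KYSE520 cells in RPMI 1640 + 10% FBS, 37 °C, 5% CO2, were exposed to degrader for 6 h. SHP2 was measured by Western blot and densitometry, with background-subtracted band normalized to net GAPDH band. Values are the average of three independent experiments.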
Target sequence in this assay (P40337 whole entry partner, one chain of several): as above

Data set [3] has the same target. The experiment in a line: Protac activity at VHL1/SHP2 in human KYSE520 cells assessed as reduction in ERK phosphorylation measured after 48 hrs by Western blot analysis. Type of data set: cell-based.
Target sequence in this assay (P40337 whole entry partner, one chain of several): as above
The target is the same in data set [4]. The experiment in a line: Protac activity at VHL1/SHP2 in human MV4-11 cells assessed as reduction in ERK phosphorylation measured after 48 hrs by Western blot analysis. Type of data set: cell-based.
Target sequence in this assay (P40337 whole entry partner, one chain of several): as above
For data set [5] the target is unchanged. In words: Protac activity at VHL1/SHP2 in human KYSE520 cells assessed as reduction in ERK phosphorylation at 100 nM measured after 48 hrs by Western blot analysis. The format is cell-based.
Target sequence in this assay (P40337 whole entry partner, one chain of several): as above
Data set [6] shares this target. The experiment in a line: Protac activity at VHL1/SHP2 in human MV4-11 cells assessed as induction of SHP2 degradation measured after 12 hrs by Western blot analysis. Type of data set: cell-based. The method in brief:
(§3)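 Dose–response: KYSE520 (RPMI 1640) or MV4;11 (IMDM) cells, with 10% FBS, were treated across a concentration range for 12 h. SHP2 was measured by Western blot and densitometry, normalized to GAPDH band density.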

Data set [7] deals with MV4-11. In words: Growth inhibition of human MV4-11 cells measured after 4 days by WST8 assay. To be noted: MV4-11, 96 h.
Data set [8] has as its system KYSE-520 cell line. In words: Potency index, ratio of SHP099 IC50 to test compound IC50 for growth inhibition of human KYSE520 cells. The format is functional.
Data set [9] has as its target T1, von Hippel-Lindau disease tumor suppressor/Tyrosine-protein phosphatase non-receptor type 11. The experiment in a line: Protac activity at VHL1/SHP2 in human MV4-11 cells assessed as induction of SHP2 degradation at 100 nM measured after 4 to 8 hrs by Western blot analysis. The format is cell-based. In outline: as §1
Target sequence in this assay (P40337 whole entry partner, one chain of several): as above
Data set [10] can be described thus: Aqueous solubility of the compound. Type of data set: physicochemical. The note with it: buffer.
Data set [11] addresses T1, von Hippel-Lindau disease tumor suppressor/Tyrosine-protein phosphatase non-receptor type 11. In words: Protac activity at VHL1/SHP2 in human KYSE520 cells assessed as induction of SHP2 degradation at 0.1 uM measured after 3 hrs in presence of E1 inhibitor MLN4924 by Western blot analysis. Type of data set: cell-based. The method in brief:
(§4)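 KYSE520 cells in RPMI 1640 + 10% FBS were pretreated 1 h with VHL-1 ligand (10 μM), SHP2 inhibitor (10 μM), MLN4924 (0.5 μM) or MG132, then given degrader at 0.1 μM for 3 h. Cells were lysed in RIPA with protease/phosphatase inhibitors and run on 4–12% SDS–PAGE/PVDF Western blot for SHP2, with GAPDH as loading control.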

The test system of data set [12] is MV4-11. The experiment in a line: Potency index, ratio of SHP099 IC50 to test compound IC50 for growth inhibition of human MV4-11 cells. The format is functional.
The target in data set [13] is T1, von Hippel-Lindau disease tumor suppressor/Tyrosine-protein phosphatase non-receptor type 11. The experiment in a line: Protac activity at VHL1/SHP2 in human KYSE520 cells assessed as induction of SHP2 degradation at 0.1 uM measured after 6 hrs by Western blot analysis relative to control. Type of data set: cell-based. In outline:
as §2

The target is the same in data set [14]. The experiment in a line: Protac activity at VHL1/SHP2 in human KYSE520 cells assessed as induction of SHP2 degradation at 0.1 uM measured after 3 hrs in presence of proteasome inhibitor MG132 by Western blot analysis. Type of data set: cell-based. In outline: as §4
The target is the same in data set [15]. The experiment in a line: Protac activity at VHL1/SHP2 in human MV4-11 cells assessed as induction of SHP2 degradation at 0.1 uM measured after 24 hrs by Western blot analysis relative to control. Type of data set: cell-based. The method in brief:
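MV4;11 cells in IMDM + 10% FBS were exposed to degrader for 24 h. SHP2 was quantified by Western blot densitometry, with background-subtracted band divided by net GAPDH loading-control band. Average of three independent experiments.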

Data set [16] has the same target. The experiment in a line: Protac activity at VHL1/SHP2 in human KYSE520 cells assessed as induction of SHP2 degradation at 100 nM measured after 8 hrs by Western blot analysis relative to control. The format is cell-based. In outline: as §1
The target is the same in data set [17]. In words: Protac activity at VHL1/SHP2 in human KYSE520 cells assessed as induction of SHP2 degradation at 0.1 uM measured after 3 hrs in presence of VHL-1 ligand by Western blot analysis. The format is cell-based. The method in brief:
as §4

Data set [18] has the same target. In words: Protac activity at VHL1/SHP2 in human MV4-11 cells assessed as reduction in ERK phosphorylation at 100 nM measured after 48 hrs by Western blot analysis relative to control. Type of data set: cell-based. Also noted: scale not given: the % may be the effect or the level left.
For data set [19] the target is unchanged. The experiment in a line: Protac activity at VHL1/SHP2 in human KYSE520 cells assessed as induction of SHP2 degradation at 0.1 uM measured after 3 hrs in presence of SHP2 inhibitor by Western blot analysis. The format is cell-based. In outline: as §4
In data set [20] the target is T2, Tyrosine-protein phosphatase non-receptor type 11 (Homo sapiens) (UniProt Q06124).
T2 sequence (whole entry): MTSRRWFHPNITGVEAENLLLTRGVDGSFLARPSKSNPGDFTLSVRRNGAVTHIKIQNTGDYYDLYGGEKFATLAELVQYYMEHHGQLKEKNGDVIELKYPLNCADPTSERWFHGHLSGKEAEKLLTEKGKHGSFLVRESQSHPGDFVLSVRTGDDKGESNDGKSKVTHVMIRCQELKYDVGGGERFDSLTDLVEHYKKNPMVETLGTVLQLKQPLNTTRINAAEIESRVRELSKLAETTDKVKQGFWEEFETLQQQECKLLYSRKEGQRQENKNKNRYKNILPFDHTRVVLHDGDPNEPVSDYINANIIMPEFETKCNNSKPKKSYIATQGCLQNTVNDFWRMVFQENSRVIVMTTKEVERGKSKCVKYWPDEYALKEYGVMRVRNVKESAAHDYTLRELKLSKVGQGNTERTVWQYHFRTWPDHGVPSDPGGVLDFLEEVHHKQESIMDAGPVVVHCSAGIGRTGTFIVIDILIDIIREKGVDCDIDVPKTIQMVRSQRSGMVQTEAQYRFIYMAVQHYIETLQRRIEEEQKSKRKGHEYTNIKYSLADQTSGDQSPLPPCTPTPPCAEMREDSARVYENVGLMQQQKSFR
The experiment in a line: Inhibition of SHP2 in human MV4-11 cells assessed as reduction in ERK phosphorylation at >3000 nM measured after 48 hrs by Western blot analysis relative to control. The format is cell-based.

The target of data set [21] is T1, von Hippel-Lindau disease tumor suppressor/Tyrosine-protein phosphatase non-receptor type 11. In words: Protac activity at VHL1/SHP2 in human KYSE520 cells assessed as induction of SHP2 degradation measured after 12 hrs by Western blot analysis. The format is cell-based. The method in brief:
as §3

For data set [22], the system named is KYSE-520 cell line. The experiment in a line: Growth inhibition of human KYSE520 cells measured after 4 days by WST8 assay. To be noted: KYSE-520, 96 h.

The term DC50 denotes the concentration giving 50% degradation. By IC50 is commonly meant the concentration needed to halve the response being measured. As usually defined, the inhibition is how much of the control response was suppressed. As for `Cc1ncsc1-c1ccc([C@H](C)NC(=O)[C@@H]2C[C@@H](O)CN2C(=O)[C@@H](NC(=O)CCCCCCCCN2CCN(C(=O)CCC(=O)Nc3cccc(Sc4ncc(N5CCC(C)(N)CC5)nc4N)c3Cl)CC2)C(C)(C)C)cc1` (single isomer, unassigned), the outcome in data set [1], in data set [5] and in [9] was Active. Further, the Activity was > 95% in data set [2]; “Dose-dependent effect” in [3]; “Dose-dependent effect” in data set [4]; “Dose-dependent effect” in data set [6]; > 95% in [13]; > 95% in data set [15]. For the same compound, the results for the Activity in [16], in [18] and in data set [21] were 100%, 100% and “Dose-dependent effect”, respectively. The DC50 in [6] was determined as 2.6 nM; in [21] it was 6 nM. For the same compound, the IC50 is 9.9 nM in [7] and 660 nM in data set [22]. The “Ratio IC50” value in data set [8] came to 28; in data set [12], 100. For the same compound, the solubility entry in data set [10] was “Soluble”. The outcome in [11], in data set [14], in data set [17] and in data set [19] was inactive. Also, the inhibition in [20] was determined as 100%.
